The values below come from article PMC12618661 (NPJ Science of Food, 2025).

The subject of data set [1] is mammalian mucosal α-glucosidase (rat intestinal acetone powder, RIAP). Nature of the data set: Glucose generation rate. To be noted: 5 mg/mL substrate, RIAP-derived α-glucosidase, 2 h. Format: in vitro ADME. An outline of the steps:
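Rat intestinal acetone powder (0.5 g) was extracted in 10 mL 100 mM sodium phosphate (pH 6.2) at 4 °C for 24 h and centrifuged. The supernatant was freeze-dried and re-dissolved in 10 mL of the same buffer as α-glucosidase. Test compound at 5 mg/mL was incubated with the enzyme. Aliquots were taken at 0, 10, 20, 30, 60 and 120 min, heat-inactivated for 10 min, and glucose was measured with a glucose assay kit.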

Data set [2] is described as follows: Static in vitro digestion simulation. In kind it is in vitro ADME, human. To be noted: oral, gastric and intestinal phases, 37 °C. An outline of the steps:
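Static digestion of 50 mg test compound ran at 37 °C with stirring. Oral phase: saliva pH 7.0 (1.5 mM CaCl₂, 75 U/mL amylase), sampled at 5 min. Samples were heat-stopped (100 °C, 5 min), centrifuged and filtered, and glucose was measured by kit.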

Data set [3] can be described thus: Water solubility evaluation. In kind it is physicochemical. To be noted: deionized water. An outline of the steps: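 Compound was added to deionized water to supersaturation and stirred for 24 h at 25 °C. The mixture was centrifuged at 8000 × g, 25 °C, for 20 min. The supernatant was freeze-dried and the residue weighed.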
The conditions of data set [4]: vs sucrose; stated without own test, ref not given; cited from earlier work.
The conditions of data set [5]: TGA; cited from earlier work.
For data set [6], the system named is HFD-fed C57BL/6 N mice. Description: HFD-induced obesity in mice: body weight, intake, tissue weight, histology. In kind it is in vivo, mouse. To be noted: 0.2 g/L in drinking water, 16 weeks. The gist of the method:
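Eight-week-old C57BL/6N mice were kept on a 60% kcal-fat HFD for 16 weeks with test compound at 0.2 g/L in drinking water ad libitum, or plain water. Estimated intake was about 0.675 mg/mouse/day. Body weight was taken weekly and food/water every other day (n = 10). Median-weight mice gave formalin-fixed paraffin sections (gWAT 7 μm, liver 5 μm), H&E stained (n = 5). Adipocyte size came from about 3,000 cells, four images per mouse. Data are mean ± SEM.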

Data set [7] has as its system HFD-fed C57BL/6 N mice. Description: Immunoblot of tissue lysates from HFD-fed mice. In kind it is in vivo, mouse. To be noted: 0.2 g/L in drinking water, 16 weeks. The gist of the method:
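Mice were on a 16-week 60% kcal-fat HFD with test compound at 0.2 g/L in drinking water or plain water. Liver, gWAT and BAT lysates came from median-body-weight mice. Equal protein was run on SDS-PAGE, transferred to nitrocellulose and blocked in 5% skim milk. Primary antibodies (ACC, FAS, UCP1, p-PLIN, HSP90) ran overnight at 4 °C, then secondary 2–3 h at room temperature. Detection was by ECL with band densitometry, n = 4 per group.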

The nature of data set [8]: pH stability in Britton–Robinson buffer. Format: physicochemical. An outline of the steps: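 Compound was dissolved at 0.05% (w/v) in Britton–Robinson buffer over pH 1.4–10. The amount remaining was quantified by HPLC.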
The next data set deals with rats. To be noted: cited from earlier work.
The nature of data set [9]: Storage stability in aqueous solution. Format: physicochemical. Conditions: 1 month, 25 °C. An outline of the steps:
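Aqueous solutions of 1–2% (w/v) were held at 25 °C for up to 1 month. Compound remaining in the supernatant at 0, 7, 15 and 30 days was quantified by HPLC.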

Data set [10] has as its system HFD-fed C57BL/6 N mice. Nature of the data set: Serum analysis of HFD-fed mice. In kind it is in vivo, mouse. To be noted: 0.2 g/L in drinking water, 16 weeks. The gist of the method:
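After 16 weeks of 60% kcal-fat HFD with test compound at 0.2 g/L in drinking water or plain water, mice were euthanised with CO2. Blood was taken by cardiac puncture. An automated chemistry analyser measured serum cholesterol, TG, ALT, AST and glucose (n = 5 per group). Data are mean ± SEM with one-way ANOVA and Dunnett's or Tukey's test.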

Data set [11] can be described thus: Thermogravimetric analysis. Format: physicochemical. Conditions: TGA.

Converted amounts (≈) assume the structure as drawn.

`C=C1C[C@@]23CC[C@H]4[C@@](C)(CCC[C@@]4(C)C(=O)O[C@@H]4O[C@H](CO)[C@@H](O)[C@H](O)[C@H]4O)[C@@H]2CC[C@]1(O[C@@H]1O[C@H](CO)[C@@H](O)[C@H](O)[C@H]1O[C@@H]1O[C@H](CO)[C@@H](O)[C@H](O)[C@H]1O)C3` [ST, stevioside]: in data set [1], the Glucose released entry was “almost no glucose release”. The “Hydrolysis in in vitro simulated digestion” value in [2] is 2%. Further, in [3], the concentration in solution (solubility at 24 h) was 11 ± 3.11 mg/mL (≈ 13.6 mM). Further, in [4], the “Sweetness relative to sucrose” value was 250 times.
On to rebaudioside A [Reb A], for which, in [1], the Glucose released entry is recorded as “almost no glucose release”. Further, the “Hydrolysis in in vitro simulated digestion” value in data set [2] is 2%. In [5], the “Second-stage mass loss temperature previously reported” value is 284.71 °C. Moreover, in the data set with HFD-fed C57BL/6 N mice [6], the “Crown-like structure (CLS) in gWAT, inflammatory indicator” value is given as “significantly increased”; the “Number of large adipocytes in gWAT” value is recorded as “remained unchanged”; the “Water intake and food consumption” value is “comparable across the groups”; the gWAT weight entry is given as “did not increase”. Further, in the data set on HFD-fed C57BL/6 N mice [6] (vs control), the Body weight entry is “no effect”. Also, the “ACC protein expression in liver” value in the data set on HFD-fed C57BL/6 N mice [7] was “increased”. In addition, the “p-PLIN protein level in gWAT” value in the data set with HFD-fed C57BL/6 N mice [7] (vs control) was “substantially decreased”. Besides, the “Initial concentration retained at pH 1.4” value in [8] (pH 1.4, 0.05% (w/v) in Britton–Robinson buffer) was 25.26 ± 3.19%. Besides, the “Initial concentration retained at pH 2” value in [8] (pH 2, 0.05% (w/v) in Britton–Robinson buffer) turned out to be 82.67 ± 2.39%. Also, the “Initial concentration retained at pH 10” value in data set [8] (pH 10, 0.05% (w/v) in Britton–Robinson buffer) is on record as 84.56 ± 1.68%. Also, the “No-observed-adverse-effect level (NOAEL)” value in the data set with rats is 4100 mg/kg/day. The compound further showed a Water solubility in data set [3] (stirred 24 h at 25 °C) of 5.10 ± 2.93 mg/mL. The “Initial concentration remaining after storage, 1% (w/v) aqueous solution” value in [9] (1% (w/v)) amounted to 52.61 ± 1.69%. Further, the “Initial concentration remaining after storage, 2% (w/v) aqueous solution” value in [9] (2% (w/v)) was determined as 32.14 ± 3.78%. For the same compound, in the data set on HFD-fed C57BL/6 N mice [10], the “Serum TG” value is on record as “remained unchanged” and the Serum cholesterol result was “remained unchanged”. The “Temperature at which second-stage mass loss commenced” value in data set [11] was 280–290 °C. Besides, the “Initial mass retained at 597 °C” value in data set [11] (597 °C) was found to be 9.92 ± 0.45%. Besides, in data set [11] (stage commencing at approximately 280–290 °C), the “Initial mass retained, second-stage mass loss” value worked out at 19.89 ± 1.67%. Further, the “Sweetness relative to sucrose” value in data set [4] was 250 times.

For orientation: solubility means the dissolved amount per volume that the medium holds. High values mean much dissolved substance, low ones little dissolved substance.
